Source: ChEMBL document CHEMBL2321876
Converted amounts (≈) assume the structure as drawn. The source made the active and inactive calls. How the calls were made is not given here.

Legend:
[1] = system: Mycobacterium tuberculosis; assay: Bacteriostatic activity against Mycobacterium tuberculosis H37Rv using iron-deficient GAST media after 10 to 14 days by broth microdilution assay; assay type: functional
Summary of the method: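 Broth microdilution in iron-deficient GAST, in quadruplicate, with compounds from DMSO stocks and DMSO-matched control wells. Isoniazid served as positive control. Initial density 10⁴–10⁵ cells/assay, 100 μL/well, 37 °C. Growth was read as OD at 620 nm at 10–14 days, when untreated controls reached OD₆₂₀ 0.2–0.3.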

Acinetobacter baumannii [2] = assay: Antibacterial activity against Acinetobacter baumannii ATCC 19606 using iron-deficient M9 minimal media after 15 hrs by broth microdilution assay; assay type: functional, organism-based; conditions: ATCC 19606 = CIP 70.34 = JCM 6841
Summary of the method: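 ATCC 19606 grown overnight at 30 °C on LB agar, washed twice and resuspended in M9 minimal medium with 0.2% casamino acids and 200 μM dipyridyl. Inoculated at A600 0.0003 in this medium plus 1 μM FeCl3. Inhibitors from DMSO at 100 μM final, in triplicate. Tetracycline (100 ng/mL) and 1% DMSO as controls. Incubated at 30 °C; A600 read at 15 h.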

Acinetobacter baumannii [3] = assay: Antibacterial activity against Acinetobacter baumannii ATCC 19606 using iron-replete M9 minimal media after 15 hrs by broth microdilution assay; assay type: functional, organism-based; conditions: ATCC 19606 = CIP 70.34 = JCM 6841
Summary of the method: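 ATCC 19606 grown overnight at 30 °C on LB agar, washed twice in dipyridyl-containing M9/casamino acids medium, then diluted to A600 0.0003 in M9 minimal medium with 0.2% casamino acids plus 200 μM FeCl3. Inhibitors from DMSO at 100 μM final, in triplicate. Controls were tetracycline (100 ng/mL) and 1% DMSO. Incubated at 30 °C, A600 measured at 15 h.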

[4] = system: Mycobacterium tuberculosis; assay: Bacteriostatic activity against Mycobacterium tuberculosis H37Rv using iron-replete GAST media after 10 to 14 days by broth microdilution assay; assay type: functional
Summary of the method: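 Broth microdilution in GAST supplemented with 200 μM FeCl₃, in quadruplicate, with compounds from DMSO stocks and DMSO-matched controls. Isoniazid served as positive control. Inoculum 10⁴–10⁵ cells/assay, 100 μL/well, 37 °C. OD₆₂₀ was read at 10–14 days, when untreated controls reached 0.2–0.3.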

[5] = Displacement of Fl-Sal-AMS from Acinetobacter baumanni BasE expressed in Escherichia coli after 30 mins by fluorescence polarization assay; set-up: species or system Acinetobacter baumannii; conditions: read-out: Kd
[6] = Selectivity ratio of Kd for Mycobacterium tuberculosis MbtA to Kd for Acinetobacter baumanni BasE
[7] = Displacement of Fl-Sal-AMS from Mycobacterium tuberculosis MbtA expressed in Escherichia coli after 30 mins by fluorescence polarization assay

O=C(O)c1cc(-c2ccccc2)nc2c1cnn2Cc1ccncc1
MIC99 [1]: > 125 µM
Activity (Acinetobacter baumannii [2]): inactive
Activity (Acinetobacter baumannii [3]): inactive
MIC99 [4]: > 125 µM

CCOC(=O)c1cc(-c2ccc(Cl)s2)nc2c1cnn2Cc1ccncc1
MIC99 [1]: 25 µM (≈ 9.97 µg/mL)
MIC99 [4]: 25 µM (≈ 9.97 µg/mL)

O=C(O)c1cc(-c2ccc(Oc3ccccc3)cc2)nc2c1cnn2Cc1ccncc1
MIC99 [1]: 25 µM (≈ 10.6 µg/mL)
Activity (Acinetobacter baumannii [2]): inactive
Activity (Acinetobacter baumannii [3]): inactive
MIC99 [4]: 25 µM (≈ 10.6 µg/mL)

CCOC(=O)c1cc(-c2ccc(Oc3ccccc3)cc2)nc2c1cnn2Cc1ccncc1
MIC99 [1]: 50 µM (≈ 22.5 µg/mL)
MIC99 [4]: 100 µM (≈ 45 µg/mL)

O=C(O)c1cc(-c2ccc(OCc3ccccc3)cc2)nc2c1cnn2Cc1ccncc1
Activity (Acinetobacter baumannii [2]): inactive
Activity (Acinetobacter baumannii [3]): inactive
Kd [5]: 0.00214 µM
Selectivity ratio [6]: 1000
Kd [7]: 5.4 µM

O=C(O)c1cc(-c2ccc(Cl)s2)nc2c1cnn2Cc1ccncc1
MIC99 [1]: 50 µM (≈ 18.5 µg/mL)
Activity (Acinetobacter baumannii [2]): inactive
Activity (Acinetobacter baumannii [3]): inactive
MIC99 [4]: 50 µM (≈ 18.5 µg/mL)

CCOC(=O)c1cc(-c2ccccc2)nc2c1cnn2Cc1ccncc1
MIC99 [1]: > 125 µM
Activity (Acinetobacter baumannii [2]): inactive
Activity (Acinetobacter baumannii [3]): inactive
Kd [5]: 2.16 µM
Kd [7]: > 100 µM
MIC99 [4]: 125 µM (≈ 44.8 µg/mL)

Cc1ccccc1-c1cc(C(=O)O)c2cnn(Cc3ccncc3)c2n1
Activity (Acinetobacter baumannii [2]): inactive
Activity (Acinetobacter baumannii [3]): inactive
Kd [5]: 2.15 µM
Kd [7]: > 100 µM

CC(=O)Nc1ccc(-c2cc(C(=O)O)c3cnn(Cc4ccncc4)c3n2)cc1
Activity (Acinetobacter baumannii [2]): inactive
Activity (Acinetobacter baumannii [3]): inactive
Kd [5]: 0.747 µM
Kd [7]: 4.2 µM

CCCNC(=O)c1cc(-c2ccccc2)nc2c1cnn2Cc1ccncc1
Activity (Acinetobacter baumannii [2]): inactive
Activity (Acinetobacter baumannii [3]): inactive
Kd [5]: 0.249 µM
Kd [7]: > 50 µM

O=C(O)c1ccc(-c2cc(C(=O)O)c3cnn(Cc4ccncc4)c3n2)cc1
Activity (Acinetobacter baumannii [2]): inactive
Activity (Acinetobacter baumannii [3]): inactive
Kd [5]: 0.776 µM
Kd [7]: 6.1 µM

O=C(O)c1cc(-c2ccc3[nH]ccc3c2)nc2c1cnn2Cc1ccncc1
Activity (Acinetobacter baumannii [2]): inactive
Activity (Acinetobacter baumannii [3]): inactive
Kd [5]: 0.0618 µM
Kd [7]: 2.9 µM

O=C(O)c1cc(-c2ccccc2)nc2c1cnn2Cc1ccc(O)cc1
Activity (Acinetobacter baumannii [2]): inactive
Activity (Acinetobacter baumannii [3]): inactive
Kd [5]: 0.556 µM
Kd [7]: > 100 µM

O=C(O)c1cc(-c2ccc(F)cc2F)nc2c1cnn2Cc1ccncc1
Activity (Acinetobacter baumannii [2]): inactive
Activity (Acinetobacter baumannii [3]): inactive
Kd [5]: 0.0426 µM
Kd [7]: 8 µM

O=C(O)c1cc(-c2ccccc2-c2ccccc2Cl)nc2c1cnn2Cc1ccncc1
Activity (Acinetobacter baumannii [2]): inactive
Activity (Acinetobacter baumannii [3]): inactive
Kd [5]: 19.7 µM
Kd [7]: > 50 µM

Cc1ccsc1-c1cc(C(=O)O)c2cnn(Cc3ccncc3)c2n1
Activity (Acinetobacter baumannii [2]): inactive
Activity (Acinetobacter baumannii [3]): inactive
Kd [5]: 0.34 µM
Kd [7]: 19.2 µM

NC(=O)c1cc(-c2ccccc2)nc2c1cnn2Cc1ccncc1
Activity (Acinetobacter baumannii [2]): inactive
Activity (Acinetobacter baumannii [3]): inactive
Kd [5]: 0.0668 µM
Kd [7]: 8.57 µM

O=C(O)c1cc(N2CCOCC2)nc2c1cnn2Cc1ccncc1
Activity (Acinetobacter baumannii [2]): inactive
Activity (Acinetobacter baumannii [3]): inactive
Kd [5]: 1.45 µM
Kd [7]: 29.1 µM

O=C(O)c1cc(-c2ccco2)nc2c1cnn2Cc1ccncc1
Activity (Acinetobacter baumannii [2]): inactive
Activity (Acinetobacter baumannii [3]): inactive
Kd [5]: 0.342 µM
Kd [7]: 19.5 µM

O=C(O)c1cc(-c2ccc(O)cc2)nc2c1cnn2Cc1ccncc1
Activity (Acinetobacter baumannii [2]): inactive
Activity (Acinetobacter baumannii [3]): inactive
Kd [5]: 0.00885 µM
Kd [7]: 3.7 µM

O=C(O)c1cc(NCCCO)nc2c1cnn2Cc1ccncc1
Activity (Acinetobacter baumannii [2]): inactive
Activity (Acinetobacter baumannii [3]): inactive
Kd [5]: 2.46 µM
Kd [7]: 97.7 µM

Cc1csc(-c2cc(C(=O)O)c3cnn(Cc4ccncc4)c3n2)c1
Activity (Acinetobacter baumannii [2]): inactive
Activity (Acinetobacter baumannii [3]): inactive
Kd [5]: 0.0869 µM
Kd [7]: 2.54 µM

O=C(O)c1cc(-c2ccccc2)cc2c1cnn2Cc1ccncc1
Activity (Acinetobacter baumannii [2]): inactive
Activity (Acinetobacter baumannii [3]): inactive
Kd [5]: 0.0848 µM
Kd [7]: 27.6 µM

CCOC(=O)c1cc(-c2ccc(C(=O)c3ccccc3)cc2)nc2c1cnn2Cc1ccncc1
MIC99 [1]: > 125 µM
MIC99 [4]: > 125 µM

CCCCCCCCCCCCOc1ccc(-c2cc(C(=O)O)c3cnn(Cc4ccncc4)c3n2)cc1
Activity (Acinetobacter baumannii [2]): inactive
Activity (Acinetobacter baumannii [3]): inactive
Kd [5]: 28.4 µM
Kd [7]: > 50 µM

CC(C)NC(=O)c1cc(-c2ccccc2)nc2c1cnn2Cc1ccncc1
Activity (Acinetobacter baumannii [2]): inactive
Activity (Acinetobacter baumannii [3]): inactive
Kd [5]: 0.164 µM
Kd [7]: > 100 µM

CCCCCCCCOc1ccc(-c2cc(C(=O)O)c3cnn(Cc4ccncc4)c3n2)cc1
Activity (Acinetobacter baumannii [2]): inactive
Activity (Acinetobacter baumannii [3]): inactive
Kd [5]: 0.191 µM
Kd [7]: > 50 µM

O=C(O)c1cc(NCc2ccccc2)nc2c1cnn2Cc1ccncc1
Activity (Acinetobacter baumannii [2]): inactive
Activity (Acinetobacter baumannii [3]): inactive
Kd [5]: 2.32 µM
Kd [7]: 6.02 µM

O=C(O)c1cc(-c2cccc3cccnc23)nc2c1cnn2Cc1ccncc1
Activity (Acinetobacter baumannii [2]): inactive
Activity (Acinetobacter baumannii [3]): inactive
Kd [5]: 0.776 µM
Kd [7]: 22.5 µM

O=C(c1ccccc1)c1ccc(-c2cc(C(=O)O)c3cnn(Cc4ccncc4)c3n2)cc1
MIC99 [1]: > 125 µM
Activity (Acinetobacter baumannii [2]): inactive
Activity (Acinetobacter baumannii [3]): inactive
MIC99 [4]: > 125 µM

O=C(O)c1cc(-c2cccnc2)nc2c1cnn2Cc1ccncc1
Activity (Acinetobacter baumannii [2]): inactive
Activity (Acinetobacter baumannii [3]): inactive
Kd [5]: 0.132 µM
Kd [7]: 16.8 µM

O=C(O)c1cc(-c2cncc3ccccc23)nc2c1cnn2Cc1ccncc1
Activity (Acinetobacter baumannii [2]): inactive
Activity (Acinetobacter baumannii [3]): inactive
Kd [5]: 7.73 µM
Kd [7]: > 100 µM
